Reference: PMC10228392 (mAbs, 2023)

Tests used:
α-caff VHH = system: α-caff VHH; parameters: species or system llama; settings: binding to anti-caffeine VHH
Method in brief: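 Anti-caffeine VHH was dialysed overnight against PBS pH 7.4. Test compound at 50 µM in the syringe was titrated into 10 µM VHH in the cell at 25°C, as 27 injections of 10 µL.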

[1] = Guanidinium hydrochloride chemical unfolding by circular dichroism; format: physicochemical; settings: 25°C
VHH:VHH dimer = test: Analytical ultracentrifugation, sedimentation equilibrium; format: binding; settings: with vs without stoichiometric caffeine
Method in brief: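 Sedimentation equilibrium on tag-free, E. coli-expressed anti-caffeine VHH (WT, and F47R with caffeine) at 3, 10 and 30 µM, alone or with stoichiometric caffeine (1.5, 5, 15 µM), at 20°C. Cells were spun 24 h at 27,000, 32,000 and 44,000 rpm and scanned at 294, 260 and 236 nm. All speeds and concentrations were analysed globally: a single-exponential fit gave weight-averaged MW, then a monomer-dimer fit gave assembly constants.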

[2] = molecular target: anti-caffeine VHH produced through grafting CDR regions (Caffgraft); test: AUC
[3] = molecular target: anti-caffeine VHH produced through grafting CDR regions (Caffgraft); test: AUC; remark: listed apart in the source
[4] = molecular target: anti-caffeine VHH produced through grafting CDR regions (Caffgraft); test: ITC
[5] = Isothermal titration calorimetry
Method in brief: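 Single arginine interface variants were made by site-directed mutagenesis and expressed in E. coli, and the tag was removed. For low-affinity binding (Turnbull method), 1 mM caffeine was titrated into 100 µM VHH variant, with stoichiometry fixed at n = 0.5 in the fit. Protein concentration came from ε280 30,035 M−1 cm−1 (F47R, V104R) or 28,545 M−1 cm−1 (Y106R).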

## Cn1c(=O)c2c(ncn2CC(=O)O)n(C)c1=O [theophylline-7-acetic acid]
α-caff VHH
  ΔΔG° penalty (loss in affinity) relative to caffeine: ~1.5 kcal/mol

B1: anti-caffeine VHH produced through grafting CDR regions (Caffgraft) (VHH)
VHH: QVQLVESGGGLVQAGGSLRLSCTASGRTGTIYSMAWFRQAPGKEREFLATVGWSSGITYYMDSVKGRFTISRDKGKNTVYLQMDSLKPEDTAVYYCTATRAYSVGYDYWGQGTQVTVSS
[1]
  loss of stability (ΔGu) relative to anti-RNase A VHH: approximately 1.5 kcal/mol
[1]; guanidinium hydrochloride
  m-value: 2.62 ± 0.06 kcal mol^−1M^−1
[1]; guanidinium hydrochloride, PBS pH 7.4, 10 μM VHH
  ΔGu: 7.6 ± 0.2 kcal/mol
VHH:VHH dimer
  fold higher observed dimerization affinity on caffeine binding: ~28 fold
[2]
  Kd: 0.848 µM
[3]
  Kd: 23.5 µM
  stoichiometry N: 2
[4]
  Kd: 13.1 µM

B2: α-caff VHH-F47R: anti-caffeine VHH dimer interface variant with arginine at F47 (Kabat numbering) (antibody, V domains shown)
VH: QVQLVESGGGLVQAGGSLRLSCTASGRTGTIYSMAWFRQAPGKERERLATVGWSSGITYYMDSVKGRFTISRDKGKNTVYLQMDSLKPEDTAVYYCTATRAYSVGYDYWGQGTQVTVSS
[5]
  ΔΔG° (weaker caffeine binding affinity than anti-caffeine VHH): > 5 kcal/mol
